Consider 30 compounds from ChEMBL document CHEMBL1156054, “Allosteric functional switch of neurokinin A-mediated signaling at the neurokinin NK2 receptor: structural exploration” (J Med Chem, 2009).

Activity calls are given as the source filed them. No cut-off for these calls is given here.

Assay [1] deals with T1, Substance-K receptor (Rattus norvegicus) (UniProt P16610).
T1 sequence (whole entry): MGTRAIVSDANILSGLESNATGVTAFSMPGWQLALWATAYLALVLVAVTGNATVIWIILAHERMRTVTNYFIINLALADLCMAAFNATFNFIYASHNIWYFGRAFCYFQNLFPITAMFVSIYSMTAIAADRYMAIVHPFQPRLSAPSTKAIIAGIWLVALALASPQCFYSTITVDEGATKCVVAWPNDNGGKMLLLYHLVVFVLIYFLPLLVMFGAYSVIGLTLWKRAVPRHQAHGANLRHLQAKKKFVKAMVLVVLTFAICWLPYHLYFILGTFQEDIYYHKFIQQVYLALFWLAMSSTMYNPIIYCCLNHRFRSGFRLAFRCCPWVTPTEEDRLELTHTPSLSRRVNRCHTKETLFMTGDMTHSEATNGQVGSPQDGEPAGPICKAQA
In words: Allosteric modulation of rat NK2 receptor expressed in HEK293 cells assessed as formation of active receptor calcium-triggering conformation at 10 uM in presence of 20nM NKA-Bo by FRET assay. It counts as functional, cell-based. The gist of the method: (§1)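 HEK293 cells stably expressing EGFP-fused rat NK2 receptor (hygromycin B 500 μg/mL selection) are suspended in Hepes-BSA buffer, pH 7.4, with protease inhibitors. EGFP emission is read at 510 nm with 470 nm excitation. 20 nM NKA-Bo is added at 50 s, compound (10 μM) at 450 s for 150 s, then excess unlabeled NKA at 600 s.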

Assay [2] has as its target T1, Substance-K receptor (Rattus norvegicus). In words: Inhibition of NKA-Bo binding to rat NK2 receptor expressed in HEK293 cells at 10 uM by FRET assay relative to neurokinin A. The class given is cell-based. An outline of the steps: as §1
Assay [3] has the same target. In words: Allosteric modulation of rat NK2 receptor expressed in HEK293 cells assessed as enhancement of neurokinin A-induced intracellular calcium level at 20 uM by spectrofluorimetry. The class given is functional, cell-based.
Assay [4] shares this target. In words: Allosteric modulation of rat NK2 receptor expressed in HEK293 cells assessed as formation of active receptor cAMP-producing conformation at 50 uM in presence of 20nM NKA-Bo by FRET assay. The class given is functional, cell-based.
Assay [5] has the same target. In words: Allosteric modulation of rat NK2 receptor expressed in HEK293 cells assessed as formation of active receptor cAMP-producing conformation at 10 uM in presence of 20nM NKA-Bo by FRET assay. The class given is functional, cell-based. The gist of the method: as §1
Assay [6] shares this target. The assay is described as follows: Allosteric modulation of rat NK2 receptor expressed in HEK293 cells assessed as formation of active receptor calcium-triggering conformation at 50 uM in presence of 20nM NKA-Bo by FRET assay. The class given is functional, cell-based.
Assay [7] shares this target. The assay is described as follows: Allosteric modulation of rat NK2 receptor expressed in HEK293 cells assessed as reduction of neurokinin A-induced cAMP production at 10 uM by radioimmunoassay. The class given is functional, cell-based. On the set-up: scale not given: the % may be the effect or the level left. The gist of the method: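 HEK293 cells expressing NK2 receptor are seeded at 50000 on collagen-coated wells and cultured 3 days (~80% confluency). They are stimulated with increasing NKA concentrations with or without 10 μM compound. The reaction is stopped with ice-cold 0.2 M HCl and cAMP is measured by radioimmunoassay. Values are mean ± SD of six determinations; the change in maximal response amplitude is reported.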
(Cyclic AMP is a second messenger, typically raised through Gs and lowered through Gi signalling.)

A word on the inhibition: it is the relative decrease from the control value, in per cent. In the case of `O=C(CN(Cc1ccccc1)Cc1ccc2ccccc2c1)N1CCCCC1`, the Activity in assay [1] was determined as 44%. This compound also gave an inhibition in assay [2] of 0%.
Turning to `CCCCNC(=O)CN(Cc1ccccc1)Cc1ccc2ccccc2c1`, the Activity in assay [1] stood at 54%. Moreover, the inhibition in assay [2] is 0%.
Turning to `CCOC(=O)CN(Cc1ccccc1)Cc1ccc2ccccc2c1`, the Activity in assay [1] came out at 51%. The compound further came in with an inhibition in assay [2] of 0%.
Consider `N#CCN(Cc1ccccc1)Cc1ccc2ccccc2n1`, for which the Activity in assay [1] was 47%. The compound also yielded an inhibition in assay [2] of 0%.
For `O=C(CN(Cc1ccccc1)Cc1ccc2ccccc2c1)OCCc1ccccc1`, the Activity in assay [1] is 46%. Besides, in assay [2], the inhibition came out at 0%.
In the same order, the values of `CN1CCN(C(=O)CN(Cc2ccccc2)Cc2ccc3ccccc3c2)CC1` are 58% and 0%.
As to `c1ccc(CN(Cc2ccc3ccccc3c2)c2ccncn2)cc1`, the Activity in assay [1] worked out at 61%. The inhibition in assay [2] was determined as 34%.
In the case of `O=C(O)CCCCN(Cc1ccccc1)Cc1ccc2ccccc2c1`, in assay [1], the Activity was 44%. The same compound had an inhibition in assay [2] of 0%.
For `COc1ccc(CN(CC#N)Cc2ccc3ccccc3c2)cc1`, in assay [1], the Activity worked out at 54%. Further, the inhibition in assay [2] came out at 0%.
In the case of `N#CCN(Cc1ccccc1)Cc1cnc2ccccc2c1`, in assay [1], the Activity came to 46%. The same compound returned an inhibition in assay [2] of 21%.
In the case of `N#CCN(Cc1ccc2ccccc2c1)Cc1ccccc1Br`, in assay [1], the Activity is 43%. In assay [2], the inhibition was found to be 0%.
As for `N#CCN(Cc1ccccc1)Cc1ccc2ccccc2c1`, the result in assay [3] was inactive. In addition, the Activity came to 5% in assay [4]; 50% in assay [1]; 50% in assay [5]; 95% in assay [6]; 33% in assay [7]. This compound returned an inhibition in assay [2] of 0%.
Regarding `O=C(CN(Cc1ccccc1)Cc1ccc2ccccc2c1)OCCN1CCOCC1`, the Activity in assay [1] worked out at 42%. In addition, the inhibition in assay [2] was found to be 0%.
`N#CCN(C/C=C/c1ccccc1)Cc1ccccc1`: the Activity in assay [1] came to 47%. In addition, in assay [2], the inhibition is 0%.
For `COc1ccc(CN(CC#N)Cc2ccccc2)cc1`, in that order: 49% and 0%.
One may read the Emax as the greatest response seen or fitted, relative to the assay's reference. Regarding `N#CCCCN(Cc1ccccc1)Cc1ccc2ccccc2c1`, the Emax in assay [3] came to 120%. For the same compound, the Activity in assay [1] stood at 68%; in assay [7], 47%. Moreover, in assay [2], the inhibition turned out to be 0%.
On to `O=C(CN(Cc1ccccc1)Cc1ccc2ccccc2c1)OCCO`, for which the Activity in assay [1] was determined as 53%. This compound came in with an inhibition in assay [2] of 0%.
Take `N#CCN(Cc1ccc(Br)cc1)Cc1ccc2ccccc2c1`: the Activity in assay [1] was determined as 45%. In assay [2], this compound returned an inhibition of 0%.
Regarding `c1ccc(CN(Cc2ccc3ccccc3c2)c2cccnc2)cc1`, the Activity in assay [1] turned out to be 59%. Also, the inhibition in assay [2] is 0%.
Take `N#CCN(Cc1ccccc1)Cc1ccc(C(F)(F)F)cc1`: the Activity in assay [1] worked out at 48%. Also, the inhibition in assay [2] worked out at 0%.
As to `CCOC(=O)CCCCN(Cc1ccccc1)Cc1ccc2ccccc2c1`, in assay [1], the Activity worked out at 52%. The same compound showed an inhibition in assay [2] of 0%.
In the same order, the values of `N#CCN(Cc1ccc(I)cc1)Cc1ccc2ccccc2c1` are 47% and 0%.
Regarding `CCCCCCCCCCCCCCCCOC(=O)CN(Cc1ccccc1)Cc1ccc2ccccc2c1`, the Activity in assay [1] was 38%. In assay [2], this compound gave an inhibition of 0%.
Consider `c1ccc(CN(Cc2ccc3ccccc3c2)c2ccccn2)cc1`, for which, in assay [1], the Activity came out at 56%. The inhibition in assay [2] was 17%.
For `N#CCN(Cc1ccccc1)Cc1ccc(Cl)cc1`, in that order: 53% and 0%.
In the same order, the values of `N#CCN(Cc1ccc(CCc2ccccc2)cc1)Cc1ccc2ccccc2c1` are 39% and 20%.
In the same order, the values of `N#CCN(Cc1ccccc1)Cc1cccc(Cl)c1` are 45% and 0%.
As to `C#CCN(Cc1ccccc1)Cc1ccc2ccccc2c1`, in assay [1], the Activity came to 51%. In assay [2], this compound came in with an inhibition of 0%.
Consider `O=C(O)CN(Cc1ccccc1)Cc1ccc2ccccc2c1`, for which the Activity in assay [1] is 35%. The compound further showed an inhibition in assay [2] of 0%.
Take `O=C(CN(Cc1ccccc1)Cc1ccc2ccccc2c1)N1CCN(c2ccccc2)CC1`: the Activity in assay [1] was found to be 43%. Besides, in assay [2], the inhibition was found to be 0%.
